Laboratory results taken from ChEMBL document CHEMBL4431335, “Synthesis and trypanocidal activity of novel benzimidazole derivatives” (Bioorg Med Chem Lett, 2016).
pIC50: −log10 of the molar value.

Key:
[1] = target: Triosephosphate isomerase, glycosomal (Trypanosoma cruzi) (UniProt P52270); assay: Inhibition of recombinant Trypanosoma cruzi triosephosphate isomerase assessed as reduction of DHAP at 100 uM after 2 hrs by measuring NADH consumption by alpha-glycerolphosphate dehydrogenase coupled assay
Summary of the method: (§1)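 Recombinant TIM (T. cruzi or human) at 5 µg/mL was preincubated with compound at 36 °C in 100 mM triethanolamine, 10 mM EDTA, pH 7.4, with compound dissolved in 10% DMSO. After 2 h, 1 µL was transferred into 1 mL of activity mix. Activity was measured as NADH consumed by α-glycerolphosphate dehydrogenase reducing DHAP. Controls were enzyme alone, substrate alone, and enzyme plus DMSO.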

[2] = test system: Trypanosoma cruzi; assay: Antitrypanosomal activity against epimastigote forms of Trypanosoma cruzi NINOA isolated from chagas disease patient after 24 hrs by resazurin dye based spectrophotometric analysis; type: functional, organism-based
Summary of the method: (§2)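 Epimastigotes at 1 × 10⁵/ml were exposed to compound for 24 h at 28 °C. Compounds were taken from 10 mg/mL DMSO stocks and diluted in sterile water, with final DMSO at most 1%. Concentrations were […], with DMSO-treated parasite controls. Viability was read by resazurin fluorescence (535/590 nm). Runs were in duplicate and IC50 was derived.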

[3] = test system: Trypanosoma cruzi; assay: Antitrypanosomal activity against epimastigote forms of Trypanosoma cruzi INC-5 isolated from chagas disease patient after 24 hrs by resazurin dye based spectrophotometric analysis; type: functional, organism-based; conditions: INC-5, 24 h; summary of the method: as §2
[4] = Cytotoxicity against mouse J774 cells assessed as decrease in cell viability after 24 hrs by resazurin assay; type: cell-based
Summary of the method: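 Mouse J774 macrophages were grown in DMEM with 10% FBS and treated with a range of compound concentrations for 24 h at 37 °C, 5% CO₂, with final DMSO below 1%. Untreated cells served as controls. Resazurin was added for 3 h and fluorescence was read (535/590 nm). Cytotoxicity was scored as % metabolic reduction versus untreated cells, and CC50 was derived.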

[5] = target: Triosephosphate isomerase (Homo sapiens) (UniProt P60174); assay: Inhibition of recombinant human triosephosphate isomerase assessed as reduction of DHAP at 100 uM after 2 hrs by measuring NADH consumption by alpha-glycerolphosphate dehydrogenase coupled assay; summary of the method: as §1
[6] = Solubility of the compound in DMSO at 200 uM; type: physicochemical
[7] = target: Triosephosphate isomerase, glycosomal (Trypanosoma cruzi, UniProt P52270); assay: Inhibition of recombinant Trypanosoma cruzi triosephosphate isomerase assessed as reduction of DHAP after 2 hrs by measuring NADH consumption by alpha-glycerolphosphate dehydrogenase coupled assay; summary of the method: as §1
[8] = target: Triosephosphate isomerase (Homo sapiens) (UniProt P60174); assay: Inhibition of recombinant human triosephosphate isomerase assessed as reduction of DHAP at 200 uM after 2 hrs by measuring NADH consumption by alpha-glycerolphosphate dehydrogenase coupled assay; summary of the method: as §1
[9] = target: Triosephosphate isomerase, glycosomal (Trypanosoma cruzi) (UniProt P52270); assay: Inhibition of recombinant Trypanosoma cruzi triosephosphate isomerase assessed as reduction of DHAP at 200 uM after 2 hrs by measuring NADH consumption by alpha-glycerolphosphate dehydrogenase coupled assay; summary of the method: as §1

Triosephosphate isomerase (Homo sapiens), sequence (P60174 whole entry): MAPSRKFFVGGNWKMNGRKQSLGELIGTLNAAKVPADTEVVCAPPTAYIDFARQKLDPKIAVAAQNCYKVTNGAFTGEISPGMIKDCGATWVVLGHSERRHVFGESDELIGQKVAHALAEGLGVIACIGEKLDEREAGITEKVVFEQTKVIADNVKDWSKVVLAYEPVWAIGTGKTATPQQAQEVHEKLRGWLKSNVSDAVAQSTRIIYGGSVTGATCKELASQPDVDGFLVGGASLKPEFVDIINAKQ
Triosephosphate isomerase, glycosomal, sequence (P52270 whole entry): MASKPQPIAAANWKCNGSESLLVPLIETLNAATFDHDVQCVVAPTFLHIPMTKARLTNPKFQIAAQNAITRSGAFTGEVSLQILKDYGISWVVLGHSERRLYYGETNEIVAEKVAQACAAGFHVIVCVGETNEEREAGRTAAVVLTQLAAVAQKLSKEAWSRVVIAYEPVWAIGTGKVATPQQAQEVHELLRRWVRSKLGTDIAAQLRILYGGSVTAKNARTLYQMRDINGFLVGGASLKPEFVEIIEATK
Triosephosphate isomerase, glycosomal (Trypanosoma cruzi), sequence (P52270 whole entry): as above

Structure (SMILES) | inhibition [1] [%] | pIC50 [2] | pIC50 [3] | CC50 at 24 h [4] [µM] | solubility [6] | inhibition [9] [%] | other results
COC(=O)c1cc2nc(SCC(=O)Nc3ccc(Cl)cc3)[nH]c2cc1Cl | 65 | 4.24 | 3.73 | 90.4 | Insoluble | – | inhibition [5]: 0%
COC(=O)c1cc2nc(SCC(=O)Nc3cccc(C(N)=O)n3)[nH]c2cc1Cl | 0 | – | – | – | Insoluble | – | –
COC(=O)c1cc2nc(SCC(=O)Nc3cnccn3)[nH]c2cc1Cl | – | 4.01 | 4.54 | 135 | – | 68 | pIC50 [7]: 4.09; inhibition [8]: 6%
COC(=O)c1cc2nc(SCC(=O)Nc3cccc(Cl)n3)[nH]c2cc1Cl | 21 | – | – | – | Insoluble | – | –
COC(=O)c1cc2nc(SCC(=O)Nc3ccc(Cl)cn3)[nH]c2cc1Cl | 41 | 3.91 | 4.02 | 82.7 | Insoluble | – | inhibition [5]: 0%
COC(=O)c1cc2nc(SCC(=O)Nc3ccccn3)[nH]c2cc1Cl | – | – | – | – | – | 10 | –
CC1CS(=O)(=O)CCN1/N=C/c1ccc([N+](=O)[O-])o1 (centres undefined) [NIFURTIMOX] | – | 4.05 | 4.29 | 132 | – | – | –
COC(=O)c1cc2nc(SCC(=O)Nc3cccc(C)n3)[nH]c2cc1Cl | 0 | – | – | – | Insoluble | – | –
COC(=O)c1cc2nc(SCC(=O)Nc3ncccn3)[nH]c2cc1Cl | – | – | – | – | – | 0 | –
COC(=O)c1cc2nc(SCC(=O)Nc3nccs3)[nH]c2cc1Cl | – | 3.92 | 4.31 | 104 | – | 59 | pIC50 [7]: 3.65; inhibition [8]: 0%
COC(=O)c1ccc2nc(SCC(=O)Nc3ncc([N+](=O)[O-])s3)[nH]c2c1 | – | – | – | – | – | 52 | –
O=C(CSc1nc2cc(Oc3cccc4ccccc34)c(Cl)cc2[nH]1)Nc1ncc([N+](=O)[O-])s1 | – | – | – | – | – | 48 | –
COC(=O)c1cc2nc(SCC(=O)Nc3ccc([N+](=O)[O-])cn3)[nH]c2cc1Cl | 0 | – | – | – | Insoluble | – | –
COC(=O)c1cc2nc(SCC(=O)Nc3ncc([N+](=O)[O-])s3)[nH]c2cc1Cl | – | 4.02 | 4.37 | 84.9 | – | 69 | pIC50 [7]: 4.11; inhibition [8]: 15%
COC(=O)c1cc2nc(SCC(=O)Nc3ccc(OC)cn3)[nH]c2cc1Cl | 4 | – | – | – | Insoluble | – | –
COC(=O)c1cc2nc(SCC(=O)Nc3ccccc3)[nH]c2cc1Cl | – | – | – | – | – | 33 | –
COC(=O)c1cc2nc(SCC(=O)Nc3ccncc3)[nH]c2cc1Cl | – | – | – | – | – | 33 | –
